Assay results as given in ChEMBL document CHEMBL1127689, “Novel 4-(aryloxy)tetrahydropyridine analogs of MPTP as monoamine oxidase A and B substrates” (J Med Chem, 1994).

Experiments:
[1] = target: T1, Amine oxidase [flavin-containing] A (Homo sapiens, UniProt P21397); assay: Turnover number (TN) for human mono-amine oxidase MAO-A
T1 sequence (P21397 whole entry): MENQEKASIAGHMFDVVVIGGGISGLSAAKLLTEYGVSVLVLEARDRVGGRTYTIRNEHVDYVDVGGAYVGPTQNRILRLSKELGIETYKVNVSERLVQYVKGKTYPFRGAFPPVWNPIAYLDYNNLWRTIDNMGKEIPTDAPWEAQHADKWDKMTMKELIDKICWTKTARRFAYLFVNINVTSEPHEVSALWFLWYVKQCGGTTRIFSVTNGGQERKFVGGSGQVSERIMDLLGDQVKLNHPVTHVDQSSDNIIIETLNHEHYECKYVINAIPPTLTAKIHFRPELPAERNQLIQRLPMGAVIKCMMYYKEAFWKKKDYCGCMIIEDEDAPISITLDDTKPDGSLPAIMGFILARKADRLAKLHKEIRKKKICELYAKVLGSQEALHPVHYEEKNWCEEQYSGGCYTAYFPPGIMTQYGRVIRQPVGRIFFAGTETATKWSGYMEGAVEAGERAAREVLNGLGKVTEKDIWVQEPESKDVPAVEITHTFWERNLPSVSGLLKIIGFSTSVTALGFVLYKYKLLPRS
In short: (§1)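 MAO-A preparation was diluted 1:4 in 20 mM phosphate, pH 7.4, with 20% w/v glycerol and used at 0.17 μM. Four substrate concentrations were used, from 500–62.5 μM solutions in 100 mM sodium phosphate, pH 7.4, after 1 min at 37 °C. Initial rates were taken from the 324 nm amino enone absorbance, read every 3 s for 2 min, in duplicate. Km and TN came from double-reciprocal plots.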

[2] = target: T2, Amine oxidase [flavin-containing] B (Bos taurus, UniProt P56560); assay: Ratio of turnover to Km for bovine MAO-B; conditions: cattle
T2 sequence (P56560 whole entry): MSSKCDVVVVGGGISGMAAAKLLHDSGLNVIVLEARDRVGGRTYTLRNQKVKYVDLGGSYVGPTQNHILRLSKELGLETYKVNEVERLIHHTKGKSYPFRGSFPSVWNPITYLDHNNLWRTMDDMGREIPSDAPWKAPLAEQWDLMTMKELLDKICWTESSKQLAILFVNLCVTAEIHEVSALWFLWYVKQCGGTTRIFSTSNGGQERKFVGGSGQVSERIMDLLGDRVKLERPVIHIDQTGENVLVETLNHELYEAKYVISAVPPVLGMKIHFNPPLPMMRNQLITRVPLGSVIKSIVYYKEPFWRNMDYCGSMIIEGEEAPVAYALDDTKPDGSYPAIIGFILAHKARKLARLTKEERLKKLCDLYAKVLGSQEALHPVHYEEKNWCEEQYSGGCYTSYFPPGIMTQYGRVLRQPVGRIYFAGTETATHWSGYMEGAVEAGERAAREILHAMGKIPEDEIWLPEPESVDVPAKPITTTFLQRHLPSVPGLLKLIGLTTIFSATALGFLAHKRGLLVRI
In short: (§2)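 Bovine liver mitochondrial MAO-B, partially purified, at 0.087 μM. Four substrate concentrations were used, from 500–62.5 μM solutions in 100 mM sodium phosphate, pH 7.4. Each was equilibrated 1 min at 37 °C before enzyme was added. Amino enone formation was read at 324 nm every 3 s for 2 min, in duplicate. Km and TN came from Lineweaver-Burk double-reciprocal plots of initial rates.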

[3] = target: T1, Amine oxidase [flavin-containing] A; assay: Ratio of turnover to Km for human MAO-A; in short: as §1
[4] = target: T1, Amine oxidase [flavin-containing] A; assay: Oxidation by human mono-amine oxidase MAO-A; in short: as §1
[5] = target: T2, Amine oxidase [flavin-containing] B; assay: (§3) Oxidation by bovine mono-amine oxidase B MAO-B; conditions: cattle; in short: as §2
[6] = target: T2, Amine oxidase [flavin-containing] B; assay: Turnover number (TN) for bovine mono-amine oxidase B MAO-B; conditions: cattle; in short: as §2
MAO-B = target: T3, MAO-B (Bos taurus, UniProt P56560); assay: as §3; conditions: cattle, bovine monoamine oxidase B (MAO-B) enzyme; in short: as §2
T3 sequence (P56560 whole entry): T2 sequence (P56560 whole entry)

| SMILES | TN [1] | Ratio [2] | Ratio [3] | Km [4] [µM] | Km [5] [µM] | TN [6] | Km (MAO-B) [µM] |
| --- | --- | --- | --- | --- | --- | --- | --- |
| CN1CC=C(Cc2cccc3ccccc23)CC1 | 433 M min-1 M-1 | 105 | 2590 | 167 | 847 | 89 M min-1 M-1 | – |
| NCc1ccccc1 [BENZYLAMINE] | – | 963 | – | – | 290 | 283 M min-1 M-1 | – |
| CN1CC=C(c2ccccc2)CC1 | 20 M min-1 M-1 | 523 | 143 | – | – | 204 M min-1 M-1 | – |
| CN1CC=C(Oc2cc3ccccc3c3ccccc23)CC1 | 59 M min-1 M-1 | – | 212 | – | – | > 200 M min-1 M-1 | > 1000 |
| CN1CC=C(Oc2ccc(Cl)cc2Cl)CC1 | 95 M min-1 M-1 | 1334 | 3290 | – | – | 223 M min-1 M-1 | – |
| CN1CC=C(Oc2ccc(C(C)(C)C)cc2)CC1 | 111 M min-1 M-1 | 395 | 855 | – | – | 22 M min-1 M-1 | – |
| CCCCc1ccc(OC2=CCN(C)CC2)cc1 | 85 M min-1 M-1 | 1090 | 1676 | – | – | 92 M min-1 M-1 | – |
| CN1CC=C(Cc2cc3ccccc3c3ccccc23)CC1 | 365 M min-1 M-1 | – | 759 | – | – | > 53 M min-1 M-1 | – |
| CN1CC=C(Cc2ccc3ccccc3c2)CC1 | 121 M min-1 M-1 | 310 | 3340 | 36 | – | 276 M min-1 M-1 | – |
| NCCC(=O)c1ccccc1N [KYNURAMINE] | 146 M min-1 M-1 | – | 860 | 170 | – | – | – |

Continued, values first:

| TN [1] | Ratio [2] | Ratio [3] | Km [4] [µM] | Km [5] [µM] | TN [6] | Km (MAO-B) [µM] | SMILES |
| --- | --- | --- | --- | --- | --- | --- | --- |
| 207 M min-1 M-1 | 1214 | 2685 | – | – | 333 M min-1 M-1 | – | CN1CC=C(Oc2ccc3ccccc3c2)CC1 |
| 130 M min-1 M-1 | 4151 | 2359 | – | – | 241 M min-1 M-1 | – | CN1CC=C(Oc2ccccc2)CC1 |
| 227 M min-1 M-1 | 565 | 1567 | – | – | 81 M min-1 M-1 | – | CN1CC=C(Oc2cccc3ccccc23)CC1 |
| 9 M min-1 M-1 | 1250 | 139 | 66 | 154 | 193 M min-1 M-1 | – | CN1CC=C(Cc2ccccc2)CC1 |
| 173 M min-1 M-1 | 363 | 1710 | – | – | 103 M min-1 M-1 | – | CN1CC=C(Oc2ccc(-c3ccccc3)cc2)CC1 |
